# Results: article PMC8929358 (Pharmacology Research & Perspectives, 2021)
# “Also recorded” adds a separate entry of the source. Like-named read-outs stand apart in the source and are kept apart here.
# Experiments:
# HLS9, HIS9, and SULT1A1 = experiment: Inhibition of opicapone sulfation, result in words for all enzyme sources; assay type: biochemical, human; details: acetaminophen 1–500 μM; quercetin and 2,6-dichloro-4-nitrophenol 0.05–100 μM
# rat soluble COMT = molecular target: T1, rat soluble COMT (Rattus norvegicus, UniProt P22734); experiment: COMT activity; assay type: biochemical; details: for Effect upon COMT activity: up to 3000 nM
# T1 sequence (P22734 1-221 isoform P22734-2): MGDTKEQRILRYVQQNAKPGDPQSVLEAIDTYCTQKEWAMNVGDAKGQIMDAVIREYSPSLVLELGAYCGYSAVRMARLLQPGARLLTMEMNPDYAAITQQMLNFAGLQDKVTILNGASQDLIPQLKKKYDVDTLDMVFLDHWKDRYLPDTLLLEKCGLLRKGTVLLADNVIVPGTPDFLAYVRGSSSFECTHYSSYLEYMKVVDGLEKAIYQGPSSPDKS
# [1] = assay type: in vivo, rat; details: plasma; for Tmax: median (range)
# [2] = assay type: in vivo, rat; details: oral 100 mg/kg; for Feces, % of administered dose: feces pools 0–48 h
# Outline: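 In Sprague Dawley rats given 100 mg/kg [14C]-labelled compound (100 μCi/kg) orally in 0.2% HPMC, heparinized blood was taken by cardiac puncture at 2–168 h. Plasma was precipitated with MeOH/ACN (50:50), dried under N2 and reconstituted. Urine (0–6, 6–24 h) and feces (0–12, 12–24, 24–48 h) were pooled and stored at −80°C. Analysis used accurate-mass LC-MS with offline radiodetection.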
# [3] = rat, po, 1 g/kg, t max, oral 1 g/kg opicapone
smiles,measurement,setting,value
"O=c1c(O)c(-c2ccc(O)c(O)c2)oc2cc(O)cc(O)c12 [Quercetin, quercetin]",Inhibition of the sulfate conjugation of opicapone,"HLS9, HIS9, and SULT1A1",completely inhibited
"Cc1nc(Cl)c(-c2noc(-c3cc(O)c(O)c([N+](=O)[O-])c3)n2)c(C)c1Cl [BIA 9‐1079, 5-(3-(2,5-dichloro-4,6-dimethylpyridin-3-yl)-1,2,4-oxadiazol-5-yl)-3-nitrobenzene-1,2-diol]",IC50,rat soluble COMT,128 nM
same,Effect upon COMT activity,rat soluble COMT,active in inhibiting the enzyme
same,AUC(0-t),"[1]; rat, po, 1 g/kg",4080 ng·h/mL
same,Cmax,"[1]; rat, po, 1 g/kg",381 ng/mL
same,Tmax,[1]; [3],4 h
same,"Feces, % of administered dose","[2]; ND = not detected, 100 mg/kg",1.14%
same,Detectable in the circulation up to (time post-dose),[2]; plasma,8 h
"Cc1nc(Cl)c(-c2noc(-c3cc(O[C@@H]4O[C@H](C(=O)O)[C@@H](O)[C@H](O)[C@H]4O)c(O)c([N+](=O)[O-])c3)n2)c(C)c1Cl [BIA 9‐1107, (2S,3S,4S,5R,6S)-6-(5-(3-(2,5-dichloro-4,6-dimethylpyridin-3-yl)-1,2,4-oxadiazol-5-yl)-2-hydroxy-3-nitrophenoxy)-3,4,5-trihydroxy-tetrahydro-2H-pyran-2-carboxylic acid]",Amount detected in circulation,[1]; oral 1 g/kg opicapone,only traceable amounts
"Nc1cc(C(=O)O)cc(O)c1O [BIA 9‐3721, 3-amino-4,5-dihydroxybenzoic acid]","Feces, % of administered dose",[2]; ND = not detected,1.87%
"Cc1nc(Cl)c(-c2noc(-c3cc(OS(=O)(=O)O)c(O)c([N+](=O)[O-])c3)n2)c(C)c1Cl.c1ccncc1 [BIA 9‐1105, pyridinium 5-(3-(2,5-dichloro-4,6-dimethylpyridin-3-yl)-1,2,4-oxadiazol-5-yl)-2-hydroxy-3-nitrophenyl sulfate]",C max,"[1]; oral 1 g/kg opicapone, mean (SD)",58.2 (32.6) ng/ml
same,AUC0–t,"[1]; oral 1 g/kg opicapone, mean (SD), sampling to 48 h",1322.5 (503.5) ng.h/ml
same,Tmax,[1]; oral 1 g/kg opicapone,16 (8–24) h
"COc1cc(-c2nc(-c3c(C)c(Cl)c(C)[n+]([O-])c3Cl)no2)cc([N+](=O)[O-])c1O [BIA 9‐1100, 2,5-dichloro-3-(5-(4-hydroxy-3-methoxy-5-nitrophenyl)-1,2,4-oxadiazol-3-yl)-4,6-dimethylpyridine 1-oxide]",Effect upon COMT activity,rat soluble COMT,no modulatory effect
same,AUC(0-t),"[1]; rat, po, 1 g/kg",7920 ng·h/mL
same,Cmax,"[1]; rat, po, 1 g/kg",1420 ng/mL
same,Tmax,[1]; [3],1.5 h
"O=[N+]([O-])c1cc(Cl)c(O)c(Cl)c1 [DCNP, 2,6‐dichloro‐4‐nitrophenol]",Inhibition of the sulfate conjugation of opicapone,"HLS9, HIS9, and SULT1A1",completely inhibited
"CC(=O)Nc1cc(C(=O)O)cc(O)c1O [BIA 9‐3752, 3-acetamido-4,5-dihydroxybenzoic acid]",Effect upon COMT activity,rat soluble COMT,no modulatory effect
"COc1c(O)cc(-c2nc(-c3c(C)c(Cl)c(C)[n+]([O-])c3Cl)no2)cc1[N+](=O)[O-] [BIA 9‐1104, 2,5-dichloro-3-(5-(3-hydroxy-4-methoxy-5-nitrophenyl)-1,2,4-oxadiazol-3-yl)-4,6-dimethylpyridine 1-oxide]",IC50,rat soluble COMT,429 nM
same,Effect upon COMT activity,rat soluble COMT,active in inhibiting the enzyme; also recorded: endowed with activity in inhibiting COMT
"Cc1c(Cl)c(C)[n+]([O-])c(Cl)c1-c1noc(-c2cc(O[C@@H]3O[C@H](C(=O)O)[C@@H](O)[C@H](O)[C@H]3O)c(O)c([N+](=O)[O-])c2)n1 [BIA 9‐1106, 3-(5-(3-((2S,3R,4S,5S,6S)-6-carboxy-3,4,5-trihydroxytetrahydro-2H-pyran-2-yloxy)-4-hydroxy-5-nitrophenyl)-1,2,4-oxadiazol-3-yl)-2,5-dichloro-4,6-dimethylpyridine 1-oxide]",Cmax,"[1]; rat, po, 1 g/kg",4290 ng/mL
same,"Urine, % of administered dose","[2]; urine pools 0–24 h, ND = not detected",0.85%
CC(=O)Nc1ccc(O)cc1 [acetaminophen],Inhibition of the sulfate conjugation of opicapone,"HLS9, HIS9, and SULT1A1",No inhibition
